# According to ChEMBL document CHEMBL3085766, “Synthesis, ex vivo and in silico studies of 3-cyano-2-pyridone derivatives with vasorelaxant activity” (Eur J Med Chem, 2013):
# Key:
# Aorta [1] = assay: Vasorelaxant activity in rat endothelium-denuded thoracic aortic ring assessed as inhibition of noradrenaline-induced contraction relative to control; assay type: functional
# Summary of the method: (§1)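 Isometric tension of isolated rat thoracic aorta rings, endothelium intact or removed, recorded with a force transducer. After stabilization, rings were challenged with […] for 10 min and washed in fresh Krebs solution. This was done three times at 30-min intervals. Endothelial status was confirmed by […] relaxation in the last contraction. Rings were then contracted with NA and given quarter-log cumulative concentrations; EC50 derived.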
# Aorta [2] = assay: Vasorelaxant activity in rat endothelium-denuded thoracic aortic ring assessed as inhibition of noradrenaline-induced contraction; assay type: functional, tissue-based; summary of the method: as §1
# Aorta [3] = assay: Vasorelaxant activity in rat endothelium-intact thoracic aortic ring assessed as inhibition of noradrenaline-induced contraction; assay type: functional, tissue-based; summary of the method: as §1
# Aorta [4] = assay: Vasorelaxant activity in rat endothelium-intact thoracic aortic ring assessed as inhibition of noradrenaline-induced contraction relative to control; assay type: functional; summary of the method: as §1
EC50 (Aorta [2]) [µM],EC50 (Aorta [3]) [µM],Compound,Efficacy (Aorta [1]) [%],inhibition (Aorta [2]),Efficacy (Aorta [4]) [%]
178,270,CCOC(=O)c1c(C)[nH]c(=O)c(C#N)c1-c1ccncc1,86.4,Dose-dependent effect,85.47
,0.3,C[N+](C)(C)CCOC(N)=O.[Cl-] [CARBACHOL],,,74.06
62,85,CCOC(=O)c1c(C)[nH]c(=O)c(C#N)c1-c1cccc(Cl)c1,99,Dose-dependent effect,97
8.2,7,CCOC(=O)c1c(C)[nH]c(=O)c(C#N)c1-c1ccc([N+](=O)[O-])cc1,95,Dose-dependent effect,98
31,22,CCOC(=O)c1c(C)[nH]c(=O)c(C#N)c1-c1ccco1,93,Dose-dependent effect,100
3.6,4.4,CCOC(=O)c1c(C)[nH]c(=O)c(C#N)c1-c1ccc([N+](=O)[O-])cc1[N+](=O)[O-],99,Dose-dependent effect,97
12,5,CCOC(=O)c1c(C)[nH]c(=O)c(C#N)c1-c1cccs1,99,Dose-dependent effect,100

Compound,EC50 (Aorta [2]) [µM],EC50 (Aorta [3]) [µM],Efficacy (Aorta [1]) [%],inhibition (Aorta [2]),Efficacy (Aorta [4]) [%]
COC(=O)C1=C(C)NC(C)=C(C(=O)OC)C1c1ccccc1[N+](=O)[O-] [NIFEDIPINE],0.03,,97,,
